Results pooled from the literature.
Lines come from different studies, so protocols differ.
ALK: ALK tyrosine kinase receptor (ALK, Homo sapiens, UniProt Q9UM73)
ALK C1156Y: ALK tyrosine kinase receptor (ALK, Homo sapiens, UniProt Q9UM73, C1156Y)

SMILES	target	effect on	mode	technique	concentration	endpoint	value
CO[C@@H]1[C@H](N(C)C(=O)c2ccccc2)C[C@H]2O[C@]1(C)n1c3ccccc3c3c4c(c5c6ccccc6n2c5c31)C(=O)NC4	ALK	enzyme activity	inhibitor	–	1 µM	inhibition	54%
C1=C/COCc2cc(ccc2OCCN2CCCC2)Nc2nccc(n2)-c2cccc(c2)COC/1	ALK	binding	–	–	0.1 µM	remaining binding	73%
CS(=O)(=O)c1ccccc1Nc1nc(Nc2ccnc(CO)c2)ncc1Cl	ALK	enzyme activity	inhibitor	radiometric	1 µM	remaining activity	10.2%
C=CC(=O)N1CCC([C@@H]2CCNc3c(C(N)=O)c(-c4ccc(Oc5ccccc5)cc4)nn32)CC1	ALK tyrosine kinase receptor (ALK, Homo sapiens, UniProt Q9UM73, L1196M)	cell-free assay	–	–	1 µM	inhibition	19%
CS(=O)(=NC#N)c1ccccc1Nc1nc(Nc2ccc(CO)nc2)ncc1Cl (stereo not shown)	ALK	enzyme activity	inhibitor	radiometric	1 µM	remaining activity	23.4%
C[C@H]1CC[C@H](n2c3cnccc3c3cnc(Nc4ccc5c(n4)CCN(C(=O)CO)C5)nc32)CC1	ALK	binding	–	–	1 µM	remaining binding	84%
CC#CC(=O)N1CCC[C@H]1c1nc(-c2ccc(C(=O)Nc3ccccn3)cc2)c2c(N)nccn12	ALK C1156Y	enzyme activity	inhibitor	–	1 µM	inhibition	0%
Cc1ccc(NC(=O)c2ccnc(C(F)(F)F)c2)cc1-c1cc(OCCO)nc(N2CCOCC2)c1	ALK C1156Y	binding	–	–	1 µM	remaining binding	100%
CNC(=O)c1ccccc1Nc1nc(Nc2ccc(CO)nc2)ncc1Cl	ALK	enzyme activity	inhibitor	radiometric	1 µM	remaining activity	2.92%
COc1ccc2[nH]c3c4[nH]c5ccc(OC)cc5c4c4c(c3c2c1)C(=O)NC4=O	ALK	binding	–	–	1 µM	remaining binding	55%
CCCCC(=O)Nc1ccc(-c2ccc3ncn(CCC)c(=O)c3c2)cn1	ALK C1156Y	binding	–	competition with immobilised ligand	0.5 µM	remaining binding	100%
CN1CCN(C(=O)c2ccc(NC(=O)Nc3ccc(N(C)c4ccnc(Nc5ccc(CS(C)(=O)=O)cc5)n4)cc3)cc2)CC1	ALK C1156Y	binding	–	–	1 µM	remaining binding	64%
CS(=O)(=NC#N)c1ccccc1Nc1nc(Nc2ccnc(CO)c2)ncc1Cl (stereo not shown)	ALK	enzyme activity	inhibitor	radiometric	1 µM	remaining activity	36.7%
